Assay results published in ChEMBL document CHEMBL1142431, “Benzodioxoles: novel cannabinoid-1 receptor inverse agonists for the treatment of obesity” (J Med Chem, 2008).
Calls of active or inactive are those of the source. The calls are words filed in the database; no cut-off is given here.

How the values were obtained:
Homo sapiens [1] = organism: Homo sapiens; experiment: Selectivity for human CB1 receptor over human ORL1 receptor
Homo sapiens [2] = organism: Homo sapiens; experiment: Selectivity for human CB1 receptor over human glucocorticoid receptor
Homo sapiens [3] = organism: Homo sapiens; experiment: Selectivity for human CB1 receptor over human estrogen receptor
Homo sapiens [4] = organism: Homo sapiens; experiment: Selectivity for human CB1 receptor over human progesterone receptor
[5] = Selectivity for human CB1 receptor over L type calcium channel at DHP site
[6] = Selectivity for human CB1 receptor over sodium channel
[7] = Selectivity for human CB1 receptor over 5HTT
Homo sapiens [8] = organism: Homo sapiens; experiment: Selectivity for human CB1 receptor over human bradykinin B1 receptor
Homo sapiens [9] = organism: Homo sapiens; experiment: Selectivity for human CB1 receptor over human bradykinin B2 receptor
Rattus norvegicus [10] = experiment: Reduction in progression of body weight in diet-induced obesity Sprague-Dawley rat model at 3 mg/kg, po for 16 days; assay type: functional, organism-based; parameters: dose 3 mg/kg
Outline: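 Obese Sprague-Dawley rats (HFD 10 weeks from 3 weeks old, selected as >2 SD above chow controls), n = 9 per group, gavage-adapted 3 days, then dosed daily by gavage at 5:00 p.m. for 16 days in water with 7.5% gelatine and 0.62% NaCl, 2 mL/kg; body weight and food intake recorded daily.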

Rattus norvegicus [11] = experiment: Reduction in body fat in po dosed diet-induced obesity Sprague-Dawley rat model; assay type: functional, organism-based
Outline: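 Sprague-Dawley rats fed HFD from 3 weeks of age for 10 weeks; high responders (body weight exceeding chow controls by >2 SD) grouped n = 9. After 3 days gavage adaptation, daily oral dosing at 5:00 p.m. for 2 weeks in 7.5% gelatine/0.62% NaCl in water, 2 mL/kg. Fat and lean mass by MRI before and at end of treatment.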

Homo sapiens [12] = organism: Homo sapiens; experiment: Selectivity for human CB1 receptor over human adenosine A2A receptor
Homo sapiens [13] = organism: Homo sapiens; experiment: Selectivity for human CB1 receptor over human CCK2 receptor
[14] = Selectivity for human CB1 receptor over central imidazoline I2 receptor
Homo sapiens [15] = organism: Homo sapiens; experiment: Selectivity for human CB1 receptor over human NK2 receptor
Mus musculus = experiment: Reversal of CP-55940-induced hypothermia in NMRI mouse assessed as rectal temperature at 30 mg/kg, ip; assay type: functional; details: route intraperitoneal, read-out: ID50 (the source's name)
Outline: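 Mice housed eight per group, eight per dose, habituated at least 2 h. Test compound in 0.3% Tween 80 (10 mL/kg) given 90 min before CP 55940 (0.3 mg/kg iv, same vehicle). Body temperature read 20 min before compound, just before CP 55940, and 20 min after it.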

O=C(c1cc2c(cc1F)O[C@](c1ccc(F)cc1)(c1ccc(Cl)cc1Cl)O2)N1CCOCC1
Selectivity ratio (Homo sapiens [1]): 300
Selectivity ratio (Homo sapiens [2]): 300
Selectivity ratio (Homo sapiens [3]): 300
Selectivity ratio (Homo sapiens [4]): 300
Selectivity ratio [5]: 300
Selectivity ratio [6]: 300
Selectivity ratio [7]: 300
Selectivity ratio (Homo sapiens [8]): 300
Selectivity ratio (Homo sapiens [9]): 300
Activity (Rattus norvegicus [10]): Active
Activity (Rattus norvegicus [11]): Active
Selectivity ratio (Homo sapiens [12]): 300
Selectivity ratio (Homo sapiens [13]): 300
Selectivity ratio [14]: 300
Selectivity ratio (Homo sapiens [15]): 300
ED50 (Mus musculus): 4 mg/kg
